Values after ≈ are worked out from the molar mass of the structure shown. Active and inactive are the calls of the source. No cut-off for these calls is given here.
Columns and labels:
MES-SA = assay: Resistance factor, ratio of GI50 for multidrug-resistant human MES-SA/Dx5 cells to GI50 for human MES-SA cells; type: functional
MIA PaCa-2 = assay: Cytotoxicity against human MIAPaCa2 cells after 96 hrs by trypan blue exclusion assay; type: functional; conditions: MIA PaCa-2, 96 h
How it was run: (§1)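 Cells were grown in DMEM or RPMI with 10% FBS and plated at 2.5×10⁴ cells/well in 12-well dishes. Compounds were added 24 h later at various concentrations. After 96 h, viable cells were counted by trypan blue exclusion from duplicate wells. Results are the mean of two independent experiments.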

BT-474 = assay: Cytotoxicity against human BT474 cells after 96 hrs by trypan blue exclusion assay; type: functional; conditions: BT-474, 96 h; how it was run: as §1
MCF7 = assay: Cytotoxicity against human MCF7 cells after 96 hrs by trypan blue exclusion assay; type: functional; conditions: MCF7, 96 h; how it was run: as §1
NCI-H417 = assay: Cytotoxicity against human NCI-N417 cells after 96 hrs by trypan blue exclusion assay; type: functional; conditions: NCI-H417, 96 h
How it was run: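 Cells grown in DMEM or RPMI with 10% FBS and 1 unit/mL penicillin-streptomycin, seeded in 12-well dishes at 2.5 ×10⁴ cells/mL/well. Compound added 24 h later at various concentrations. Viable cells counted by trypan blue exclusion from duplicate wells after 96 h. Value taken from dose-response curves of two independent experiments.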

Bos taurus [1] = species on record: Bos taurus; assay: Inhibition of bovine brain tubulin assessed as destabilization of microtubule polymerization at 10 uM over 40 mins by spectrophotometric analysis
How it was run: (§2)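 Purified bovine brain tubulin was incubated at 37 °C with 10 μM compound, DMSO or reference agents. Polymerization was followed as rising absorbance at 340 nm over 40 min. Data are representative of three independent experiments.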

HCT-15 = assay: Cytotoxicity against human HCT15 cells after 96 hrs by trypan blue exclusion assay; type: functional; conditions: HCT-15, 96 h; how it was run: as §1
[2] = Growth inhibition of multidrug-resistant human MES-SA/Dx5 cells; type: functional
[3] = Solubility of the compound in water; type: physicochemical
BT-20 = assay: Cytotoxicity against human BT20 cells after 96 hrs by trypan blue exclusion assay; type: functional; conditions: BT-20, 96 h; how it was run: as §1
LNCaP = assay: Cytotoxicity against human LNCAP cells after 96 hrs by trypan blue exclusion assay; type: functional; how it was run: as §1
K562 = assay: Cytotoxicity against human K562 cells after 96 hrs by trypan blue exclusion assay; type: functional, cell-based; conditions: for GI50 / IC50: K562, 96 h; how it was run: as §1
[4] = Cytotoxicity against human U87 cells after 96 hrs by sulforhodamine B assay; type: functional, cell-based, U-87MG ATCC; conditions: U-87 MG
[5] = Growth inhibition of human MES-SA cells; type: functional
DU-145 = assay: Cytotoxicity against human DU145 cells after 96 hrs by trypan blue exclusion assay; type: functional, cell-based; conditions: for GI50 / IC50: DU-145, 96 h; how it was run: as §1
A-431 = assay: Cytotoxicity against human A431 cells after 96 hrs by trypan blue exclusion assay; type: functional; conditions: A-431, 96 h; how it was run: as §1
[6] = Growth inhibition of paclitaxel-resistant human 2008/17/4 cells; type: functional
How it was run: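 Cells grown in DMEM or RPMI with 10% FBS and penicillin-streptomycin, seeded at 2.5 × 10⁴ cells/mL/well; compound added 24 h later over a concentration range. After 96 h, viable cells counted by trypan blue exclusion in duplicate wells. GI₅₀ is the concentration giving 50% growth inhibition, reported as mean ± SD of two independent experiments.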

Bos taurus [7] = species on record: Bos taurus; assay: Effect on bovine brain tubulin assessed as stabilization of microtubule polymerization at 10 uM over 40 mins by spectrophotometric analysis; how it was run: as §2
2008 [8] = assay: Growth inhibition of human 2008 cells; type: functional
2008 [9] = assay: Resistance factor, ratio of GI50 for paclitaxel-resistant human 2008/17/4 cells to GI50 for human 2008 cells; type: functional
[10] = Cytotoxicity against human Caco2 cells after 1 hr by Alamar Blue assay; type: cell-based; conditions: Caco-2 cells, read-out: LD50
Tubulin (Sus scrofa) [11] = target: T1, Tubulin (Sus scrofa) (UniProt P02554+P02550); assay: Competitive binding affinity to pig brain tubulin paclitaxel binding site at 0.1 to 100 uM after 1 hr by mass spectrophotometric analysis in presence of paclitaxel and GTP
How it was run: (§3)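 Porcine brain tubulin (1.0 mg/mL) in PIPES 80 mM, MgCl₂ 2 mM, EGTA 0.5 mM, pH 6.9, at 37 °C. […] Competitor was 0.1–100 μM for 1 h. Unbound ligand in the 30 kDa ultrafiltrate was measured by MS. Runs were in triplicate; IC50 came from a Hill fit.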

MOLT-4 = assay: Cytotoxicity against human MOLT4 cells after 96 hrs by trypan blue exclusion assay; type: functional; conditions: MOLT-4, 96 h; how it was run: as §1
OVCAR-3 = assay: Cytotoxicity against human OVCAR3 cells after 96 hrs by trypan blue exclusion assay; type: functional; conditions: OVCAR-3, 96 h; how it was run: as §1
T47D = assay: Cytotoxicity against human T47D cells after 96 hrs by trypan blue exclusion assay; type: functional; how it was run: as §1
Daudi = assay: Cytotoxicity against human Daudi cells after 96 hrs by trypan blue exclusion assay; type: functional; how it was run: as §1
SK-OV-3 = assay: Cytotoxicity against human SKOV3 cells after 96 hrs by trypan blue exclusion assay; type: functional; conditions: SK-OV-3, 96 h; how it was run: as §1
NCI-H187 = assay: Cytotoxicity against human NCI-H187 cells after 96 hrs by trypan blue exclusion assay; type: functional; conditions: NCI-H187, 96 h; how it was run: as §1
PC-3 = assay: Cytotoxicity against human PC3 cells after 96 hrs by trypan blue exclusion assay; type: functional; conditions: PC-3, 96 h; how it was run: as §1
HCT-116 = assay: Cytotoxicity against human HCT116 cells after 96 hrs by trypan blue exclusion assay; type: functional; conditions: HCT-116, 96 h; how it was run: as §1
[12] = Cytotoxicity against human H80 cells after 96 hrs by trypan blue exclusion assay; type: functional; conditions: H80, 96 h; how it was run: as §1
[13] = Cytotoxicity against human RF48 cells after 96 hrs by trypan blue exclusion assay; type: functional; conditions: RF48, 96 h; how it was run: as §1
[14] = Cytotoxicity against human NAMALWA cells after 96 hrs by trypan blue exclusion assay; type: functional; conditions: NAMALVA; how it was run: as §1
Tubulin (Sus scrofa) [15] = target: T1, Tubulin (Sus scrofa); assay: Competitive binding affinity to pig brain tubulin vinblastine binding site at 0.1 to 100 uM after 1 hr by mass spectrophotometric analysis in presence of vinblastine; how it was run: as §3

Compound: COc1cc(OC)c(/C=C/S(=O)(=O)Nc2ccc(OC)c(NC(C)(C)C(=O)O)c2)c(OC)c1
- RatioGI50 (MES-SA): 1.3
- GI50 (MIA PaCa-2): 0.08 µM
- GI50 (BT-474): 0.15 µM
- GI50 (MCF7): 0.08 µM
- GI50 (NCI-H417): 0.03 µM
- inhibition (Bos taurus [1]): Active
- GI50 (HCT-15): 0.2 µM
- GI50 [2]: 0.09 µM
- solubility [3]: 10000 µg/mL (≈ 20.8 mM)
- GI50 (BT-20): 0.1 µM
- GI50 (LNCaP): 0.1 µM
- Activity (K562): Dose-dependent effect
- GI50 (K562): 0.01 µM
- IC50 (K562): 0.005 µM
- IC50 [4]: 0.09 µM
- GI50 [5]: 0.07 µM
- Activity (DU-145): Dose-dependent effect
- GI50 (DU-145): 0.15 µM
- IC50 (DU-145): 0.07 µM
- GI50 (A-431): 0.15 µM

Compound: CC(=O)O[C@H]1C(=O)[C@@]2(C)[C@H]([C@H](OC(=O)c3ccccc3)[C@]3(O)C[C@H](OC(=O)[C@H](O)[C@@H](NC(=O)c4ccccc4)c4ccccc4)C(C)=C1C3(C)C)[C@]1(OC(C)=O)CO[C@@H]1C[C@@H]2O [PACLITAXEL]
- GI50 [6]: 2 µM
- RatioGI50 (MES-SA): 190
- GI50 [2]: 0.75 µM
- Activity (Bos taurus [7]): Active
- GI50 2008 [8]: 0.003 µM
- RatioGI50 2008 [9]: 600
- GI50 [5]: 0.004 µM

Compound: O=c1cc[nH]c(=S)[nH]1 [THIOURACIL]
- CC50 at 1 h [10]: > 1000 µM

Compound: COc1cc(OC)c(/C=C/S(=O)(=O)Nc2ccc(OC)c(NC(C(=O)O)c3ccc(Br)cc3)c2)c(OC)c1 (stereo unspecified)
- solubility [3]: 10000 µg/mL (≈ 16.5 mM)
- Activity (K562): Dose-dependent effect
- IC50 (K562): 0.075 µM
- Activity (DU-145): Dose-dependent effect
- IC50 (DU-145): 0.25 µM

Compound: COc1cc(OC)c(/C=C/S(=O)(=O)Nc2ccc(OC)c(NC(C(=O)O)c3ccccc3)c2)c(OC)c1 (stereo unspecified)
- solubility [3]: 10000 µg/mL (≈ 18.9 mM)
- Activity (K562): Dose-dependent effect
- IC50 (K562): 0.3 µM
- Activity (DU-145): Dose-dependent effect
- IC50 (DU-145): 0.075 µM

Compound: CC(=O)O[C@@]12CO[C@@H]1C[C@H](O)[C@@]1(C)C(=O)[C@H](O)C3=C(C)[C@@H](OC(=O)[C@H](O)[C@@H](NC(=O)OC(C)(C)C)c4ccccc4)C[C@@](O)([C@@H](OC(=O)c4ccccc4)[C@H]21)C3(C)C
- Activity (Tubulin (Sus scrofa) [11]): Active

Compound: COc1cc(OC)c(/C=C/S(=O)(=O)Nc2ccc(OC)c(NC(C)C(=O)O)c2)c(OC)c1 (stereo unspecified)
- solubility [3]: 10000 µg/mL (≈ 21.4 mM)
- Activity (K562): Dose-dependent effect
- IC50 (K562): 0.008 µM
- Activity (DU-145): Dose-dependent effect
- IC50 (DU-145): 0.04 µM

Compound: COc1ccc(NS(=O)(=O)/C=C/c2c(OC)cc(OC)cc2OC)cc1
- GI50 (MOLT-4): 0.1 µM
- GI50 (OVCAR-3): 0.1 µM
- GI50 (MIA PaCa-2): 0.1 µM
- GI50 (T47D): 0.1 µM
- GI50 (Daudi): 0.1 µM
- GI50 (BT-474): 0.25 µM
- GI50 (NCI-H417): 0.05 µM
- GI50 (SK-OV-3): 0.1 µM
- GI50 (HCT-15): 0.1 µM
- GI50 (NCI-H187): 0.1 µM
- GI50 (BT-20): 0.25 µM
- GI50 (LNCaP): 0.1 µM
- GI50 (PC-3): 0.1 µM
- Activity (K562): Dose-dependent effect
- GI50 (K562): 0.075 µM
- IC50 (K562): 0.075 µM
- GI50 (HCT-116): 0.1 µM
- IC50 [4]: 0.229 µM
- GI50 [12]: 0.1 µM
- GI50 [13]: 0.025 µM
- Activity (DU-145): Dose-dependent effect
- GI50 (DU-145): 0.075 µM
- IC50 (DU-145): 0.2 µM
- GI50 (A-431): 0.03 µM
- GI50 [14]: 0.1 µM

Compound: CC[C@]1(O)C[C@H]2CN(CCc3c([nH]c4ccccc34)[C@@](C(=O)OC)(c3cc4c(cc3OC)N(C=O)[C@H]3[C@@](O)(C(=O)OC)[C@H](OC(C)=O)[C@]5(CC)C=CCN6CC[C@]43[C@@H]65)C2)C1
- Activity (Tubulin (Sus scrofa) [15]): Active

Compound: COC(=O)Nc1nc2cc(C(=O)c3cccs3)ccc2[nH]1
- inhibition (Bos taurus [1]): Active

Reference: ChEMBL document CHEMBL2396655, “Design, synthesis, and biological evaluation of (E)-N-aryl-2-arylethenesulfonamide analogues as potent and orally bioavailable microtubule-targeted anticancer agents” (J Med Chem, 2013)
